KCNK9 inh – human KCNK9 channel inhibition; HEK293 KCNK9, FluxOR thallium flux fluorescence; active compounds read low; actives 1.2% (n = 310,000); Q9NPC2; B-score at 10 µM; AID 488922;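 active = ratio B-score over 3 SD below the library mean, with starting fluorescence within 5 SD of its mean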;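 note: negative B-score means less thallium flux so channel inhibition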
KCNQ1 act – potentiators or activators of human KCNQ1 potassium channel; P51787; CHO-K1 KCNQ1, thallium flux FluxOR fluorescence; active compounds read high; B-score at 10 µM; actives 0.35% (n = 310,000); AID 2648;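 active = fluorescence ratio B-score, a plate-corrected score, at least three library SD, with initial intensity B-score within 5 SD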
Target sequence (P51787 whole entry, looked up): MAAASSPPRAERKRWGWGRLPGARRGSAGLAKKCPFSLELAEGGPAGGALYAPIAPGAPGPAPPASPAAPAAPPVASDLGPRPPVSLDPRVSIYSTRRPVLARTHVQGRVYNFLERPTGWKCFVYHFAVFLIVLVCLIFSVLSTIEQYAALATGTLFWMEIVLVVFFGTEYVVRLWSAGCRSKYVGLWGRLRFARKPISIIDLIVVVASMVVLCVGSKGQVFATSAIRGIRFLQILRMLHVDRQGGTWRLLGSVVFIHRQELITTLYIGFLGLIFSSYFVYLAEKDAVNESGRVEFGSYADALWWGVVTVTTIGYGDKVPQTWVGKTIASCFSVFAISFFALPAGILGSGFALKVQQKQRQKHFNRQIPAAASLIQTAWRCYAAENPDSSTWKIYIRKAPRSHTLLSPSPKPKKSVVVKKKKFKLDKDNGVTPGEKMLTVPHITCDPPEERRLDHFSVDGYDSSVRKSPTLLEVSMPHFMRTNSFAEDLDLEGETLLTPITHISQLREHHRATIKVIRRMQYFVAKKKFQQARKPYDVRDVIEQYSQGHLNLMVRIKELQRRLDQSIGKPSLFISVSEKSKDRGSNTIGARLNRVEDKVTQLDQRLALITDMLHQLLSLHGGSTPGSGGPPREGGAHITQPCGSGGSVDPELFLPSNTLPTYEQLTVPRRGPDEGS
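assay system = CHO-K1 cells stably expressing KCNQ1 | medium = assay buffer, equal DMSO in all wells | timing = 37 °C overnight plating, 90-min dark dye load, 20-min compound pretreatment | measured by = kinetic FluxOR thallium fluorescence, 10-s 1-Hz baseline, 110-s post-stimulus read | measure = fluorescence change relative to baseline, converted to B score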
KCNQ1 inh – blocks the human KCNQ1 potassium channel; P51787; CHO-K1 KCNQ1, FluxOR thallium flux fluorescence; active compounds read high; B-score at 10 µM; actives 1.3% (n = 310,000); AID 2642;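 active = compounds whose thallium flux B-score, printed positive for inhibition, exceeds three library SD while starting fluorescence stays within three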;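 note: channel opened by potassium depolarization with thallium stimulus after 20 min compound exposure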
KCNK3 inh – human KCNK3 channel inhibition, primary screen; O14649; CHO-KCNK3 thallium flux, FluxOR fluorescence; active compounds read low; B-score at 10 µM; actives 0.84% (n = 340,000);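 active = B-score under library mean minus 4 SD, starting fluorescence ratio at most library mean plus 5 SD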;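 note: more negative B-score means stronger inhibition of thallium flux through KCNK3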
Cl transport mod – modulators of human KCC2 chloride dependent transport. Q9H2X9. KCC2 cells, thallium flux FluoZin-2 fluorescence. B-score of Tl+ flux slope (higher = more flux/activation; lower = inhibition) at 10 µM. actives 2.2% (n = 190,000). AID 1456;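 active = thallium flux slope and its plate-corrected score both differing from the plate sample mean at a set confidence after two filtering rounds, in either direction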;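 note: slope of fluorescence scaled to starting intensity during 10 to 20 s after thallium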
hERG rescue – hERG (human) protection from proarrhythmic block; CHO-hERG, FluxOR thallium flux, dofetilide IC70 present; activation (rescue from dofetilide block), less the hit threshold, % at 10 µM; actives 0.51% (n = 310,000); AID 1511;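 active = activation above the mean of controls blocked by dofetilide plus 5 SD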;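 note: thallium influx through hERG after potassium depolarization seen as dye fluorescence rise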
KCC2 secondary – confirmation of human KCC2 transport modulators | shares compounds with Cl transport mod | actives 15% (n = 3,700) | normalised thallium flux (F/F0 slope) at 10 µM | HEK293-KCC2, thallium flux, FluoZin2 fluorescence; active compounds read high;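 active = thallium flux slope above the same plate's solvent-only control mean plus 3 SD; inconclusive = the two replicate wells disagree; inactive = no significant difference from solvent-only control wells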
KCC2 bumet counter – thallium flux despite bumetanide block in KCC2 cells, secondary assay 3; shares compounds with Cl transport mod; actives 49% (n = 3,700); normalized thallium flux at 10 µM; HEK293-KCC2 + bumetanide/ouabain, thallium flux FluoZin2; active compounds read high;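 active = thallium entry rate above the same plate's blocked-transporter control wells by more than 3 SD; inconclusive = the two repeat wells disagree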;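 note: raw slope of fluorescence over initial fluorescence between 10 and 20 s after thallium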
KCC2 sec2 – KCC2 (human) modulation, second secondary assay; shares compounds with Cl transport mod; HEK293-KCC2, thallium flux FluoZin2 fluorescence; actives lie on both sides; F/F0 rise rate, 10–20 s post-thallium; normalized thallium flux at 10 µM; actives 23% (n = 3,700); AID 1715;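 active = thallium flux slope more than 3 SD above or below the plate's solvent-only control mean, mostly below; inconclusive = the two repeat wells disagreed; inactive = no significant shift from solvent-only controls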
HEK293 Tl flux – parental HEK flux effect, counter-screen; shares compounds with Cl transport mod; HEK293 parental cells, thallium flux FluoZin2, ouabain; baseline-ratio fluorescence slope, 10–20 s after thallium; thallium flux rate (normalised fluorescence) at 10 µM; actives 46% (n = 3,700);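 active = thallium flux rate significantly above the same plate's solvent-only control wells, beyond their mean plus 3 SD; inconclusive = the two replicate wells gave conflicting results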
KCC2 retest ouab – modulates human KCC2 on retest with ouabain. shares compounds with Cl transport mod. HEK293-KCC2, thallium flux FluoZin2 fluorescence; bidirectional: low = inhibitor, high = activator. raw Tl+ flux slope (below DMSO = inhibition, above = activation) at 10 µM. actives 48% (n = 3,700). AID 1717;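 active = thallium flux slope beyond 3 SD from same-plate DMSO control mean in most replicates, usually higher, sometimes lower; inconclusive = repeat tests gave conflicting results; inactive = no significant difference from controls in most replicates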;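 note: slope of initial-normalized fluorescence between seconds 10 and 20 after thallium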
HEK293 Tl flux2 – parental HEK flux effect, counter-screen 2 | shares compounds with Cl transport mod | HEK293 parental, thallium flux FluoZin-2 fluorescence slope | thallium flux slope at 10 µM | actives 33% (n = 3,700) | AID 1718;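 active = thallium flux slope above the same plate's solvent-control mean plus 3 SD in both duplicate wells; inconclusive = duplicate wells that disagreed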;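 note: run without ouabain in cells lacking the KCC2 cotransporter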
Large screens that a line does not name were inactive (follow-up assays come after a bar, where shown). Compounds with a hit are over-represented: about 4.1% of the library has one in this group of screens.

O=C(NCCCn1ncc2ccccc21)c1cc(COc2c(F)cccc2F)on1	Cl transport mod -5.9 | KCC2 secondary inactive | KCC2 bumet counter inconclusive | KCC2 sec2 0.022 | HEK293 Tl flux inactive | KCC2 retest ouab 0.012 | HEK293 Tl flux2 inactive
Cc1c(C(=O)N(C)CC(=O)Nc2cccc(F)c2)oc2c(Cl)cccc12	none (no result: Cl transport mod)
COC(=O)c1ccc(/C=C2\N=C(SC)SC2=O)cc1	none
O=C(NCCc1c[nH]c2ccccc12)c1ccc(Br)o1	none (no result: KCNK9 inh, KCNQ1 act, KCNQ1 inh, Cl transport mod, hERG rescue)
Cc1ccc(Cn2nnc3c(=O)[nH]c(C4CCN(S(=O)(=O)c5ccc(F)cc5)CC4)nc32)cc1	Cl transport mod -3.03 | KCC2 secondary inactive | KCC2 bumet counter inactive | KCC2 sec2 0.0249 | HEK293 Tl flux inactive | KCC2 retest ouab inactive | HEK293 Tl flux2 inactive
CCCCN(C(=O)c1cc(S(=O)(=O)N2CCOCC2)ccc1Cl)c1c(N)n(CC(C)C)c(=O)[nH]c1=O	none (no result: Cl transport mod)
CCOC(=O)c1cc(-c2ccccc2)sc1NC(=O)C(C)(C)C	none
CC(=O)c1sc(-c2ccc(F)cc2)cc1NS(=O)(=O)c1ccc(C)cc1	Cl transport mod 9.96 | KCC2 secondary inactive | KCC2 bumet counter inactive | KCC2 sec2 inactive | HEK293 Tl flux inactive | KCC2 retest ouab inactive | HEK293 Tl flux2 inactive
CC(C)NC(=O)N(C)C[C@H]1Oc2ccc(NS(=O)(=O)c3ccc(F)cc3)cc2C(=O)N([C@H](C)CO)C[C@@H]1C	none (no result: KCNK9 inh, KCNQ1 act, KCNQ1 inh, Cl transport mod, hERG rescue)
CC(C)(C)OC(=O)NCCc1nnc(SCC(N)=O)o1	none
CCc1c(C(=O)N/N=C/c2ccco2)nnn1-c1nonc1N	none (no result: Cl transport mod)
O=C(CSc1nc(O)c(C2CCCCC2)c(=O)[nH]1)Nc1ccccc1Cl	none (no result: Cl transport mod)
N#C/C(=N\Nc1ccc(Cl)c(Cl)c1)C(=O)C1CC1	Cl transport mod -6 | KCC2 secondary inactive | KCC2 bumet counter inactive | KCC2 sec2 0.023 | HEK293 Tl flux 0.004 | KCC2 retest ouab 0.012 | HEK293 Tl flux2 0.0074
O=C(Cn1cnc2c(nnn2Cc2ccc(F)cc2)c1=O)NCc1ccco1	Cl transport mod -4.5 | KCC2 secondary inactive | KCC2 bumet counter inactive | KCC2 sec2 0.024 | HEK293 Tl flux inactive | KCC2 retest ouab 0.017 | HEK293 Tl flux2 inactive
O=Nc1ccc(NOC(=O)c2ccccc2)cc1	none
C/C=C(/C)C(=O)OC(C)(C)[C@@H]1Cc2c(ccc3ccc(=O)oc23)O1	none
Cc1cccc(C(=O)NNC(=O)Nc2ccccc2)c1	none
O=C(O)C/C(=C\c1cccc(NC(=O)c2ccccc2Cl)c1)c1nc2ccccc2s1	Cl transport mod -4.1 | KCC2 secondary inactive | KCC2 bumet counter inactive | KCC2 sec2 0.022 | HEK293 Tl flux inconclusive | KCC2 retest ouab 0.01 | HEK293 Tl flux2 inactive
COCCCn1c(=S)[nH]c2sc3c(c2c1=O)CCCS3	Cl transport mod 53, hERG rescue 19 | KCC2 secondary 0.033 | KCC2 bumet counter 0.093 | KCC2 sec2 0.049 | HEK293 Tl flux 0.068 | KCC2 retest ouab 0.077 | HEK293 Tl flux2 0.029
CC(=NNC(=O)c1cccc(S(=O)(=O)N2CCOCC2)c1)c1ccccc1	none (no result: KCNK9 inh, KCNQ1 act, KCNQ1 inh, Cl transport mod, hERG rescue)
N#Cc1nc(-c2ccc(F)cc2)oc1N1CCCC1	Cl transport mod -5.65 | KCC2 secondary inactive | KCC2 bumet counter inactive | KCC2 sec2 inactive | HEK293 Tl flux inactive | KCC2 retest ouab inactive | HEK293 Tl flux2 inactive
Cn1c(O)c(C2=c3ccccc3=NC2=O)[nH]c1=S	Cl transport mod 27.4 | KCC2 secondary 0.0154 | KCC2 bumet counter 0.0614 | KCC2 sec2 inactive | HEK293 Tl flux 0.0306 | KCC2 retest ouab 0.0427 | HEK293 Tl flux2 0.0139
CC(C)(C)C(=O)COC(=O)c1c2c(nc3ccccc13)CCC2	none
COCCN(C(=O)COC(=O)c1ccc(C=O)cc1)c1c(N)n(Cc2ccccc2)c(=O)[nH]c1=O	none (no result: Cl transport mod)
COc1ccccc1C(=O)NNC(=O)C(=O)NCc1ccccc1	KCNQ1 act 7, Cl transport mod 22.7, hERG rescue 10.3 | KCC2 secondary 0.0247 | KCC2 bumet counter 0.0463 | KCC2 sec2 inactive | HEK293 Tl flux 0.0285 | KCC2 retest ouab 0.048 | HEK293 Tl flux2 0.0141
CCc1cc2cc(C)cc(C)c2[nH]c1=S	Cl transport mod 124, hERG rescue 9.1 | KCC2 secondary inactive | KCC2 bumet counter 0.024 | KCC2 sec2 0.11 | HEK293 Tl flux 0.11 | KCC2 retest ouab 0.086 | HEK293 Tl flux2 0.11
CCn1c(-c2sc(-c3ccccc3)nc2C)n[nH]c1=S	Cl transport mod 3.9 | KCC2 secondary inactive | KCC2 bumet counter 0.013 | KCC2 sec2 inactive | HEK293 Tl flux 0.014 | KCC2 retest ouab inconclusive | HEK293 Tl flux2 0.017
O=C(COC(=O)c1ccc(S(=O)(=O)N2CCCC2)cc1)Nc1ccccc1	none (no result: KCNK9 inh, KCNQ1 act, KCNQ1 inh, Cl transport mod, hERG rescue)
CCOc1ccc(N(CC(=O)Nc2c(C)n(C)n(-c3ccccc3)c2=O)S(=O)(=O)c2ccccc2)cc1	Cl transport mod -2.8 | KCC2 secondary inactive | KCC2 bumet counter inactive | KCC2 sec2 inactive | HEK293 Tl flux inactive | KCC2 retest ouab inactive | HEK293 Tl flux2 inactive
Cc1ccc(OCC(=O)NCC(=O)n2nc(C)cc2C)cc1	none | KCC2 secondary inactive | KCC2 bumet counter inactive | KCC2 sec2 0.0282 | HEK293 Tl flux inactive | KCC2 retest ouab inactive | HEK293 Tl flux2 inactive
O=S(=O)(c1ccc(Cl)cc1)N(CCCN1CCOCC1)Cc1cccs1	none (no result: Cl transport mod) | KCC2 secondary inactive | KCC2 bumet counter inactive | KCC2 sec2 inactive | HEK293 Tl flux inconclusive | KCC2 retest ouab inactive | HEK293 Tl flux2 inactive
O=C(COc1ccc2ccccc2c1)Nc1cccc(C(=O)Nc2ccccc2C(=O)O)c1	Cl transport mod -4.73 | KCC2 secondary inconclusive | KCC2 bumet counter inactive | KCC2 sec2 0.0239 | HEK293 Tl flux inconclusive | KCC2 retest ouab 0.0135 | HEK293 Tl flux2 inconclusive

Screening data from PubChem.
